EBI2 block: blocks human EBI2 receptor beta-arrestin signaling. EBI2 beta-arrestin recruitment, luminescence, 7a,25-OHC stimulated. inhibition, % at 5 µM. 360,000 compounds, 0.81% hits; in the data active = inhibition above about 38%;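 also: enzyme fragment complementation signal reports receptor beta-arrestin coupling in cells; 0% = agonist plus DMSO wells and 100% = wells without agonist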
APJ ag: agonists of human APJ apelin receptor; activation, % at 20 µM; 330,000 compounds, 0.11% hits; CHO-K1 APJ PathHunter beta-arrestin, luminescence; 0% DMSO wells, 100% apelin;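 active = activation more than six SD over the plate average, tested at 20 µM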;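 also: 0% = DMSO alone and 100% = apelin-13 at 10 nM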
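Test system – PathHunter CHO-K1 APJ (AGTRL-1) beta-arrestin reporter cells · Input – 1000 cells/well · Compound – single test compound dose, 20 µM final, 1% DMSO · Times – compound stimulation 90 min at 25 °C, detection 60 min · Technique – beta-gal luminescence · Read-out basis – APJ–arrestin association signal · Control set – negative DMSO alone, positive Apelin-13 at 10 nM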
CCR6 antagonist: blocks CCL20-driven beta-arrestin recruitment at human CCR6; 340,000 compounds, 0.49% hits; AID 493098; CHO-K1 CCR6 PathHunter beta-arrestin, luminescence, CCL20-stimulated; inhibition, % at 20 µM;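 active = compounds whose inhibition of the agonist-driven luminescence signal at 20 µM reaches about 50%, limit read from the data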;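 also: cells stimulated with CCL20 at 14 nM final; plate controls were DMSO with CCL20 for no effect and DMSO without agonist for full effect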
APJ antag: antagonists of human APJ apelin receptor; P35414; CHO-K1 APJ beta-arrestin complementation, luminescence; inhibition, % at 20 µM; 330,000 compounds, 0.32% hits;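 active = inhibition above about 40% at 20 µM, limit read from the data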;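 also: cells challenged with 10 nM apelin-13 agonist together with compound; plate controls were apelin-13 plus DMSO wells for no effect and DMSO wells lacking apelin-13 for full effect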
CXCR6 inh: blocks human CXCR6 beta-arrestin recruitment | inhibition, % at 20 µM | 360,000 compounds, 0.36% hits | CHO-K1 PathHunter CXCR6 beta-arrestin, luminescence | AID 602244 | O00574; in the data active = inhibition above about 34%, passing the limit was not always enough;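 also: antagonist mode with CXCL16 agonist at 10 nM final; 0% = 10 nM CXCL16 with DMSO and 100% = unstimulated wells without agonist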
Target sequence (O00574 whole entry, looked up): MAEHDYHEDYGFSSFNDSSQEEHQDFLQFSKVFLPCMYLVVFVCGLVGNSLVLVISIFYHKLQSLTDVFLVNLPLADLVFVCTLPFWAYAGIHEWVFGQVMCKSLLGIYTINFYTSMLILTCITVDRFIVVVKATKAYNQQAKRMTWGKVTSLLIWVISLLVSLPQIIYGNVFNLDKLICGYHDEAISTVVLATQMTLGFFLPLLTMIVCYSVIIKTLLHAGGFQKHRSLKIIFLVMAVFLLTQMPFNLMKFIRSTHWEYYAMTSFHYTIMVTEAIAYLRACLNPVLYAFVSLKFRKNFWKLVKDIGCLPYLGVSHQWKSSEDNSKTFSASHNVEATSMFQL
APJ antag conf: confirmation of human APJ apelin receptor antagonists. 950 compounds, 66% hits. shares compounds with APJ antag. APJ beta-arrestin recruitment, luminescence, antagonist mode. inhibition, % at 20 µM; in the data active = inhibition above about 50%
CXCR6 confirm: confirmation of human CXCR6 receptor antagonists | CHO-K1 CXCR6 PathHunter beta-arrestin, luminescence | AID 602409 | inhibition, % at 20 µM | 700 compounds, 65% hits | shares compounds with CXCR6 inh;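 active = mean inhibition over four retests above 40%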;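 also: receptor stimulated with 10 nM CXCL16 agonist; beta-galactosidase fragment complementation upon beta-arrestin recruitment to receptor; plate controls were CXCL16 plus DMSO for no effect and DMSO without CXCL16 for full effect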
Active calls of the source: *; x = not tested or not shown. The list is not random: actives were taken first. Their share in the collection is about 1.5%.

SMILES | EBI2 block | APJ ag | CCR6 antagonist | APJ antag | CXCR6 inh | APJ antag conf | CXCR6 confirm
N#Cc1ccccc1NC(=O)CSC1=Nc2ccccc2C2CC=NN12 (configuration not stated) | -1 | -3 | 13 | 12 | -11 | x | x
Cc1ccccc1C(=O)N(Cc1cccs1)C1CCS(=O)(=O)C1 (configuration not stated) | -7 | -1 | -9 | 23 | -6 | x | x
CC(=O)Nc1ccc(CN2C(=O)C(C)ON=C2c2ccccc2-c2ccco2)cc1 (configuration not stated) | 0 | x | x | x | 1 | x | x
COC(=O)c1ccccc1-c1c2ccc(=N)cc-2oc2cc(N)ccc12 | 21 | -9 | 67* | 49* | 45* | 75* | 62*
Fc1ccc(NC(=S)NNc2ncc(C(F)(F)F)cc2Cl)c(F)c1 | 19 | -7 | 92* | 72* | 81* | 99* | 76*
Oc1cccc2ccc(/C=C/c3cccs3)nc12 | 40* | -8 | 72* | 53* | 50* | 51* | 51*
CC(Sc1ccccc1)C(=O)NCC(c1ccco1)N1CCCCC1 (configuration not stated) | -5 | -7 | 2 | 21 | 6 | x | x
COc1ccccc1C1=NOC(C)(c2nnc(Cc3ccccc3)o2)C1 (configuration not stated) | -9 | -1 | 16 | -7 | 5 | x | x
CC(C)(C)c1ccc(C(=O)NNC(=O)CCc2ccccc2)cc1 | -1 | 1 | 2 | -1 | 7 | x | x
COC1=C(N)C(=O)c2nc(C)ccc2C1=O | -40 | x | -13 | x | -16 | x | x
O=C(OCc1cn([C@@H]2CN(C(=O)C3CCCCC3)[C@@H](c3ccc(Cl)cc3)C[C@H]2O)nn1)c1ccccc1 | 1 | x | x | x | 6 | x | x
Cc1ccsc1/C=C/c1ccc2cccc(O)c2n1 | 41 | -11 | 74* | 46* | 60* | 41 | 66*
Cc1ccc(S(=O)(=O)Nc2ccc(C(=O)N3CCCC3)cc2)c(C)c1NS(C)(=O)=O | 6 | 1 | -17 | -1 | 6 | x | x
Cc1cccc(-n2c(CNC(=O)c3ccc(S(=O)(=O)N4CCCCC4)cc3)n[nH]c2=S)c1 | -12 | 1 | -4 | -8 | 16 | x | x
COc1ccc2nc(Cl)cc(Cl)c2c1 | 2 | -4 | -5 | 4 | 9 | x | x
CC(=O)N1N=C(c2cccs2)CC1c1cccc([N+](=O)[O-])c1 (configuration not stated) | 25 | -8 | 62* | 53* | 50* | 52* | 54*
CC(=O)NCCc1nc2cc(NC(=O)COc3ccc(C)cc3)ccc2n1C | 0 | 0 | 11 | 2 | -1 | x | x
Cc1cccnc1Nc1nc(-c2ccccn2)cs1 | 76* | -11 | 72* | 80* | 72* | 103* | 89*
FC(F)(F)c1cnc(NNC(=S)Nc2ccc(Cl)cc2)c(Cl)c1 | 32 | -10 | 94* | 64* | 72* | 117* | 84*
Cc1ccc(NC(=O)CC(=O)Nc2ccc(C)cc2C)c(C)c1 | -17 | -1 | 9 | 12 | -29 | x | x
N#Cc1c([N+](=O)[O-])cc([N+](=O)[O-])cc1S(=O)(=O)Cc1ccccc1 | 6 | -1 | 106* | 64* | 95* | 61* | 87*
CCn1c(=O)cc(NC2=NCC(C)CN2c2cccc(Cl)c2)n(C)c1=O (configuration not stated) | 33 | -10 | 66* | 62* | 57* | 110* | 59*
N=C1S/C(=C\c2ccco2)C(=O)N1c1nccs1 | -3 | -8 | 83* | 44* | 66* | 66* | 77*
O=C(NC(=S)Nc1ccccc1O)c1cccnc1 | 6 | -8 | 59* | 47* | 42* | 48 | 43*
CCC(C)c1ccc(O)c(NC(=S)NC(=O)c2cccnc2)c1 (configuration not stated) | 19 | -12 | 87* | 67* | 74* | 131* | 70*
CCOC(=O)C1=C(N)N(c2ccccc2Oc2ccccc2)C(=O)C1 | -4 | 0 | 12 | 9 | 30 | x | x
CC(C)(C)c1ccc(-n2nc(C#N)c(Cl)cc2=O)cc1 | 82* | -1 | 50 | 60* | 61* | 83* | 70*
